The source made the active and inactive calls. The rule behind the calls is not given here.
Legend:
Sarcoma-180 [1] = experiment: Antitumor activity against mouse Sarcoma 180 cells allografted in CD-1 mouse assessed as mouse survival at 40 mg/kg, ip qd for 6 consecutive days starting 24 hrs post implantation measured after 50 days relative to control; format: functional; settings: Sarcoma-180, ip, route intraperitoneal
How it was run: (§1)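 Female CD-1 mice carrying Sarcoma 180 ascites cells from 7-day donor tumors. Given intraperitoneal doses daily for six consecutive days beginning 24 h after implantation; groups of 10 mice, 5 for some. Read-out is the percentage of mice in each group alive more than 50 days.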

Sarcoma-180 [2] = experiment: Antitumor activity against mouse Sarcoma 180 cells allografted in CD-1 mouse assessed as mouse survival at 60 mg/kg, ip qd for 6 consecutive days starting 24 hrs post implantation measured after 50 days relative to control; format: functional; settings: Sarcoma-180, ip, route intraperitoneal; how it was run: as §1
Sarcoma-180 [3] = experiment: Antitumor activity against mouse Sarcoma 180 cells allografted in CD-1 mouse assessed as mouse survival at 80 mg/kg, ip qd for 6 consecutive days starting 24 hrs post implantation measured after 50 days relative to control; format: functional; settings: Sarcoma-180, ip, route intraperitoneal; how it was run: as §1
Sarcoma-180 [4] = experiment: Antitumor activity against mouse Sarcoma 180 cells allografted in CD-1 mouse assessed as increase in average survival time at 40 mg/kg, ip qd for 6 consecutive days starting 24 hrs post implantation measured relative to control; format: functional; settings: route intraperitoneal
How it was run: (§2)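 Sarcoma 180 ascites cells propagated in female CD-1 mice; implanted from donors carrying 7-day tumors. Dosed intraperitoneally once daily for six days starting 24 h post-implant; 10 mice per group, 5 for some groups. %T/C = average survival time (treated/control) × 100; mice surviving more than 50 days counted as 50 days. Body-weight change over the therapy period also recorded.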

Sarcoma-180 [5] = experiment: Antitumor activity against mouse Sarcoma 180 cells allografted in CD-1 mouse assessed as increase in average survival time at 60 mg/kg, ip qd for 6 consecutive days starting 24 hrs post implantation measured relative to control; format: functional; settings: route intraperitoneal; how it was run: as §2
Sarcoma-180 [6] = experiment: Antitumor activity against mouse Sarcoma 180 cells allografted in CD-1 mouse assessed as increase in average survival time at 80 mg/kg, ip qd for 6 consecutive days starting 24 hrs post implantation measured relative to control; format: functional; settings: route intraperitoneal; how it was run: as §2
Mus musculus [7] = experiment: Toxicity in mouse Sarcoma 180 cells allografted CD-1 mouse assessed as change in body weight at 40 mg/kg, ip qd for 6 consecutive days starting 24 hrs post implantation (reference value: +13.5 %); format: organism-based; parameters: dose 40 mg/kg, route intraperitoneal; settings: in vivo
Mus musculus [8] = experiment: Toxicity in mouse Sarcoma 180 cells allografted CD-1 mouse assessed as change in body weight at 60 mg/kg, ip qd for 6 consecutive days starting 24 hrs post implantation (reference value: +13.5 %); format: organism-based; parameters: dose 60 mg/kg, route intraperitoneal; settings: in vivo
Mus musculus [9] = experiment: Toxicity in mouse Sarcoma 180 cells allografted CD-1 mouse assessed as change in body weight at 80 mg/kg, ip qd for 6 consecutive days starting 24 hrs post implantation (reference value: +13.5 %); format: organism-based; parameters: dose 80 mg/kg, route intraperitoneal; settings: in vivo
L1210 [10] = experiment: Antitumor activity against mouse L1210 cells allografted in […] mouse assessed as increase in average survival time at 60 to 100 mg/kg, ip qd for 6 consecutive days starting 24 hrs post implantation relative to control
Sarcoma-180 [11] = experiment: Antitumor activity against mouse Sarcoma 180 cells allografted in CD-1 mouse assessed as increase in average survival time at 80 mg/kg, ip qd for 6 consecutive days starting 24 hrs post implantation measured relative to control
L1210 [12] = experiment: Antitumor activity against mouse L1210 cells allografted in CDF-1 mouse assessed as increase in average survival time at 60 to 100 mg/kg, ip qd for 6 consecutive days starting 24 hrs post implantation relative to control; settings: dose mg/kg 60-100; route intraperitoneal

## O=S(=O)(N/N=C/c1ccnc[n+]1[O-])c1ccccc1
Sarcoma-180 [1]
  survival at 40 mg/kg: 0%
Sarcoma-180 [2]
  survival at 60 mg/kg: 0%
Sarcoma-180 [3]
  survival at 80 mg/kg: 0%
Sarcoma-180 [4]
  T/C: 89%
Sarcoma-180 [5]
  T/C: 97%
Sarcoma-180 [6]
  T/C: 112%
Mus musculus [7]
  Activity: 16.3%
Mus musculus [8]
  Activity: 11.2%
Mus musculus [9]
  Activity: 9.6%
L1210 [10]
  Activity: inactive
Sarcoma-180 [11]
  Activity: inactive

## Cc1ccc(S(=O)(=O)N/N=C/c2cccc[n+]2[O-])cc1
L1210 [12]
  T/C: 170%

## COc1ccc(S(=O)(=O)N/N=C/c2cccn[n+]2[O-])cc1
Sarcoma-180 [1]
  survival at 40 mg/kg: 10%
Sarcoma-180 [2]
  survival at 60 mg/kg: 20%
Sarcoma-180 [3]
  survival at 80 mg/kg: 0%
Sarcoma-180 [4]
  T/C: 231%
Sarcoma-180 [5]
  T/C: 218%
Sarcoma-180 [6]
  T/C: 193%
Mus musculus [7]
  Activity: -1.6%
Mus musculus [8]
  Activity: -3.2%
Mus musculus [9]
  Activity: -4.3%
L1210 [10]
  Activity: inactive

## Cc1ccc(S(=O)(=O)N/N=C/c2ccnc[n+]2[O-])cc1
Sarcoma-180 [1]
  survival at 40 mg/kg: 0%
Sarcoma-180 [2]
  survival at 60 mg/kg: 0%
Sarcoma-180 [3]
  survival at 80 mg/kg: 0%
Sarcoma-180 [4]
  T/C: 115%
Sarcoma-180 [5]
  T/C: 100%
Sarcoma-180 [6]
  T/C: 103%
Mus musculus [7]
  Activity: 19.6%
Mus musculus [8]
  Activity: 16.5%
Mus musculus [9]
  Activity: 15.2%
L1210 [10]
  Activity: inactive
Sarcoma-180 [11]
  Activity: inactive

## COc1ccc(S(=O)(=O)N/N=C/c2ccnc[n+]2[O-])cc1
Sarcoma-180 [1]
  survival at 40 mg/kg: 0%
Sarcoma-180 [2]
  survival at 60 mg/kg: 0%
Sarcoma-180 [3]
  survival at 80 mg/kg: 0%
Sarcoma-180 [4]
  T/C: 96%
Sarcoma-180 [5]
  T/C: 100%
Sarcoma-180 [6]
  T/C: 94%
Mus musculus [7]
  Activity: 20.3%
Mus musculus [8]
  Activity: 10.8%
Mus musculus [9]
  Activity: 13.9%
L1210 [10]
  Activity: inactive
Sarcoma-180 [11]
  Activity: inactive

## O=S(=O)(N/N=C/c1cccn[n+]1[O-])c1ccccc1
Sarcoma-180 [1]
  survival at 40 mg/kg: 10%
Sarcoma-180 [2]
  survival at 60 mg/kg: 10%
Sarcoma-180 [3]
  survival at 80 mg/kg: 40%
Sarcoma-180 [4]
  T/C: 194%
Sarcoma-180 [5]
  T/C: 230%
Sarcoma-180 [6]
  T/C: 274%
Mus musculus [7]
  Activity: -2.9%
Mus musculus [8]
  Activity: -3.8%
Mus musculus [9]
  Activity: -3.5%
L1210 [10]
  Activity: inactive

## Cc1ccc(S(=O)(=O)N/N=C/c2cccn[n+]2[O-])cc1
Sarcoma-180 [1]
  survival at 40 mg/kg: 10%
Sarcoma-180 [2]
  survival at 60 mg/kg: 20%
Sarcoma-180 [3]
  survival at 80 mg/kg: 60%
Sarcoma-180 [4]
  T/C: 164%
Sarcoma-180 [5]
  T/C: 254%
Sarcoma-180 [6]
  T/C: 315%
Mus musculus [7]
  Activity: -0.2%
Mus musculus [8]
  Activity: -3.2%
Mus musculus [9]
  Activity: -4.9%
L1210 [10]
  Activity: inactive

## O=S(=O)(N/N=C/c1cccc[n+]1[O-])c1ccccc1
Sarcoma-180 [1]
  survival at 40 mg/kg: 20%
Sarcoma-180 [4]
  T/C: 235%
Mus musculus [7]
  Activity: -2.6%
L1210 [12]
  T/C: 126%

## COc1ccc(S(=O)(=O)N/N=C/c2cccc[n+]2[O-])cc1
L1210 [12]
  T/C: 234%

Source: ChEMBL document CHEMBL3244267, “Antineoplastic properties of arylsulfonylhdrazones of 3-formylpyridazine 2-oxide and 4-formylpyrimidine 3-oxide” (J Med Chem, 1978)
